Test results from ChEMBL document CHEMBL3525985, “Regiospecificity and stereospecificity of human UDP-glucuronosyltransferases in the glucuronidation of estriol, 16-epiestriol, 17-epiestriol, and 13-epiestradiol” (Drug Metab Dispos, 2013).
Blank lines part the entries; values can stand above or below the molecule they belong to.

Key:
Type in all cases: ADME
Settings in all cases: recombinant enzyme
[1] = molecular target: T1, UDP-glucuronosyltransferase 1A10 (Homo sapiens, UniProt Q9HAW8); assay: Drug metabolism assessed as recombinant human C-terminal His-tagged UGT1A10-mediated 17-epiestriol-3-glucuronide formation at 200 uM after 15 to 60 mins by HPLC analysis in presence of UDPGA
T1 sequence (Q9HAW8 whole entry): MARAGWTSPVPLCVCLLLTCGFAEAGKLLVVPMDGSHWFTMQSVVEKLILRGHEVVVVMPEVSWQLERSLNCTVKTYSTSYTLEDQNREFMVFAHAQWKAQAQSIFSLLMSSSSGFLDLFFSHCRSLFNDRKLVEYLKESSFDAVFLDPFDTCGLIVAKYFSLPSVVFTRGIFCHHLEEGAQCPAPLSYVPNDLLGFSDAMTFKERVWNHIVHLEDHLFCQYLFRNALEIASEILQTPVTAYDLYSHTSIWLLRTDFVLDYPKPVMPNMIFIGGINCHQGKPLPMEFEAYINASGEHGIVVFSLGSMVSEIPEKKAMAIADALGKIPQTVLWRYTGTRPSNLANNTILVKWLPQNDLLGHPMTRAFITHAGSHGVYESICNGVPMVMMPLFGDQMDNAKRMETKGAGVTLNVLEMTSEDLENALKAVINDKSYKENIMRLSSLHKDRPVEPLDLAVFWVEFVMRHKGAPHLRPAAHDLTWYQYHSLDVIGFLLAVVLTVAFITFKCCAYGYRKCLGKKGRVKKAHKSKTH
Summary of the method: (§1)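 Screening at a single substrate concentration of 200 μM, in triplicate. The reaction used 5 or 50 µg of UGT-enriched insect cell membranes in 50 mM phosphate pH 7.4 with 10 mM MgCl₂ and 5 mM UDPGA, 10% final DMSO. Incubation was 15–60 min at 37°C. Perchloric acid stopped the reaction and supernatants were analysed by HPLC. Controls lacked UDPGA. Rates were normalized to relative UGT expression level.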

[2] = molecular target: T2, UDP-glucuronosyltransferase 2B17 (Homo sapiens, UniProt O75795); assay: Drug metabolism assessed as recombinant human C-terminal His-tagged UGT2B17-mediated 17-epiestriol glucuronide metabolite formation after 15 to 60 mins by HPLC analysis in presence of UDPGA
T2 sequence (O75795 whole entry): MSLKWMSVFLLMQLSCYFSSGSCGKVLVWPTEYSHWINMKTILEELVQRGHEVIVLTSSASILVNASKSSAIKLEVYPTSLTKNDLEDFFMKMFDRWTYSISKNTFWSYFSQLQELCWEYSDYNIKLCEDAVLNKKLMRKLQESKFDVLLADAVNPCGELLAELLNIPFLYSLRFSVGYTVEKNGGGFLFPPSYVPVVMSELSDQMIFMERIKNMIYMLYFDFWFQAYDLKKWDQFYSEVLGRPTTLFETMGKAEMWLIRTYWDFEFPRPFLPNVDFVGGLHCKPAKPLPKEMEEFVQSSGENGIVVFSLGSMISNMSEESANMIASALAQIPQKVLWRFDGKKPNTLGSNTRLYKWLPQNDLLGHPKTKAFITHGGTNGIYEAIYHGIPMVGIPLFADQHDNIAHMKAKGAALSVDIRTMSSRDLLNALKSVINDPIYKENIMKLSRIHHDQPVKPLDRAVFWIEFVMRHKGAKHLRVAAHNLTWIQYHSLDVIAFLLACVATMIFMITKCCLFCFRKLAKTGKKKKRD

[3] = molecular target: T3, UDP-glucuronosyltransferase 2A1 (Homo sapiens, UniProt P0DTE4); assay: Drug metabolism assessed as recombinant human C-terminal His-tagged UGT2A1-mediated 16-epiestriol-17-glucuronide formation at 200 uM after 15 to 60 mins by HPLC analysis in presence of UDPGA; summary of the method: as §1
T3 sequence (P0DTE4 whole entry): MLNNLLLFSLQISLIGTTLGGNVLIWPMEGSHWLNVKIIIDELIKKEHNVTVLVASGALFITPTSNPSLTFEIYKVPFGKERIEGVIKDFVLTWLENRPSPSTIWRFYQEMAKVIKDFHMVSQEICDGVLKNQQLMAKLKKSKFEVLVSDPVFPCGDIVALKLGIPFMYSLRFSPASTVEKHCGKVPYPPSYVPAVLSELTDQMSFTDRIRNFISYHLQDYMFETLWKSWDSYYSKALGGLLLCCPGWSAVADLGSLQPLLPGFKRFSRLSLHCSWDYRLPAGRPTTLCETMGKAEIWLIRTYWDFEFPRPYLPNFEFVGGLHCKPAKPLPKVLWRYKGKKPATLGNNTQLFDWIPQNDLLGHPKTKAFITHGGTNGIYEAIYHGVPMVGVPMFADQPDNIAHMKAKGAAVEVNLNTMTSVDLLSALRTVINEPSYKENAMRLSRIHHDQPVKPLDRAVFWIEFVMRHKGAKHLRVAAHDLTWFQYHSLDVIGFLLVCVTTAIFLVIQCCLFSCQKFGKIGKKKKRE

[4] = molecular target: T4, UDP-glucuronosyltransferase 1A8 (Homo sapiens, UniProt Q9HAW9); assay: Drug metabolism assessed as recombinant human C-terminal His-tagged UGT1A8-mediated estriol-3-glucuronide formation at 200 uM after 15 to 60 mins by HPLC analysis in presence of UDPGA
T4 sequence (Q9HAW9 whole entry): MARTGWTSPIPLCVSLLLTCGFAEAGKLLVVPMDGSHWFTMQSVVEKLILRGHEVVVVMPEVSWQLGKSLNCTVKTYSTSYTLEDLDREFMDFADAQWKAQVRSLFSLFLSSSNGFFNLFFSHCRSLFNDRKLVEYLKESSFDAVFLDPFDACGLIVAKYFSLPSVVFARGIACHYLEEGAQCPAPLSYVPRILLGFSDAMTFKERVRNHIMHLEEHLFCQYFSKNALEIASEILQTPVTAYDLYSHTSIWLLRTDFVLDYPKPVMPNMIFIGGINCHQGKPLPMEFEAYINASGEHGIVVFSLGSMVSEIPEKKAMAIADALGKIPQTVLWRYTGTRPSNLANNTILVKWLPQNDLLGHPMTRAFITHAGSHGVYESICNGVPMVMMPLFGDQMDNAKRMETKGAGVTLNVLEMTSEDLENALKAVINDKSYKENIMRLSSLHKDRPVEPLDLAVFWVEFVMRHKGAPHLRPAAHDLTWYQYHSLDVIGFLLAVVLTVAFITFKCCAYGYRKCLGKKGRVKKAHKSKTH
Summary of the method: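 Screen at 200 µM substrate (DMSO, 10% final) with 5 or 50 µg UGT-enriched insect-cell membranes in 50 mM phosphate pH 7.4, 10 mM MgCl2, 5 mM UDPGA; 37°C, 15–60 min. Stopped with perchloric acid, then iced and centrifuged; glucuronides resolved by HPLC. Triplicates with no-UDPGA controls; ≤10% substrate consumed; rates normalized to relative UGT expression (UGT1A7 15.5, UGT1A8 1.4; UGT1A3 = 1.0).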

Drug metabolism [1]: metabolite_detected | Drug metabolism [2]: metabolite_not_detected
Compound: C[C@]12CC[C@@H]3c4ccc(O)cc4CC[C@H]3[C@@H]1C[C@@H](O)[C@H]2O

Drug metabolism [3]: metabolite_detected
Compound: C[C@]12CC[C@@H]3c4ccc(O)cc4CC[C@H]3[C@@H]1C[C@H](O)[C@@H]2O [EPIESTRIOL]

Drug metabolism [4]: metabolite_detected
Compound: C[C@]12CC[C@@H]3c4ccc(O)cc4CC[C@H]3[C@@H]1C[C@@H](O)[C@@H]2O [ESTRIOL]
